The results in this text go back to ChEMBL document CHEMBL2311419, “Discovery of coumarin-dihydropyridine hybrids as bone anabolic agents” (J Med Chem, 2013).

The EC50 is the midpoint of the concentration-response curve. A high value points to weaker potency.

Structures are written as SMILES. The source made the active and inactive calls. The rule behind the calls is not given here.

The species entered for data set [1] is Mus musculus. In words: Stimulation of alkaline phosphatase activity in mouse calvarial osteoblasts at 1 pM to 1 uM after 48 hrs by spectrophotometric analysis. Put shortly:
(§1)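 Calvarial osteoblasts were exposed to compounds over 1 pM to 1 µM. ALP activity was read spectrophotometrically as optical density at 405 nm. Results were expressed as % ALP activity, with EC50 and Emax derived from the concentration series.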

The species entered for data set [2] is Mus musculus. Description: Stimulation of alkaline phosphatase activity in mouse calvarial osteoblasts at 1 pM to 1 uM after 48 hrs by spectrophotometric analysis relative to nifedipine.
A short description of data set [3]: Cytotoxicity against mouse calvarial osteoblasts assessed as cell viability at 1 pM to 1 uM after 48 hrs by MTT assay. Conditions: calvarial osteoblast. In kind it is cell-based.
The subject of data set [4] is Calvarial osteoblast. Description: Induction of mineralization in mouse calvarial osteoblasts assessed as increase of mineralized nodules formation measuring concentration required for maximum activity after 21 days by alizarin red-S staining based spectrophotometric analysis. In kind it is functional.
For data set [5], the system named is Calvarial osteoblast. Description: Induction of proliferation of mouse calvarial osteoblasts at 1 pM to 1 uM after 48 hrs. In kind it is functional, cell-based.
Data set [6] is filed under the species Mus musculus. Description: Stimulation of alkaline phosphatase activity in mouse calvarial osteoblasts assessed as concentration required for maximum activity after 48 hrs by spectrophotometric analysis. Put shortly:
as §1

For data set [7], the system named is Calvarial osteoblast. In words: Induction of osteoblastogenesis in mouse calvarial osteoblasts assessed as increase in COL1 expression at 100 pM to 10 nM by Western blotting analysis. In kind it is functional, cell-based. For orientation: In western blotting, separated proteins are transferred to a membrane and probed.
Data set [8] relates to Calvarial osteoblast. In words: Induction of osteoblastogenesis in mouse calvarial osteoblasts assessed as increase in BMP2 expression at 100 pM to 10 nM by Western blotting analysis. In kind it is functional, cell-based.
Data set [9] deals with Calvarial osteoblast. In words: Induction of osteoblastogenesis in mouse calvarial osteoblasts assessed as increase in RUNX2 expression at 100 pM to 10 nM by Western blotting analysis. In kind it is functional, cell-based.
The test system of data set [10] is Calvarial osteoblast. Description: Induction of osteoblastogenesis in mouse calvarial osteoblasts assessed as increase in expression of COL1 gene at 100 pM by qPCR analysis relative to control. In kind it is functional, cell-based.
Data set [11] concerns Calvarial osteoblast. Description: Induction of osteoblastogenesis in mouse calvarial osteoblasts assessed as increase in expression of osteocalcin gene at 100 pM by qPCR analysis relative to control. In kind it is functional, cell-based.
The test system of data set [12] is Calvarial osteoblast. In words: Induction of osteoblastogenesis in mouse calvarial osteoblasts assessed as increase in expression of ALP gene at 100 pM by qPCR analysis relative to control. In kind it is functional, cell-based.
Data set [13] concerns Calvarial osteoblast. Description: Induction of osteoblastogenesis in mouse calvarial osteoblasts assessed as increase in expression of BMP2 gene at 100 pM by qPCR analysis relative to control. In kind it is functional, cell-based.
Data set [14] concerns Calvarial osteoblast. Description: Induction of osteoblastogenesis in mouse calvarial osteoblasts assessed as increase in expression of RUNX2 gene at 100 pM by qPCR analysis relative to control. In kind it is functional, cell-based. Background: Real-time PCR tracks product formation cycle by cycle.
The test system of data set [15] is Calvarial osteoblast. Description: Induction of osteoblastogenesis in mouse calvarial osteoblasts assessed as increase in expression of COL1 gene at 100 pM to 10 nM by qPCR analysis relative to control. In kind it is functional.
Data set [16] deals with Calvarial osteoblast. Description: Induction of osteoblastogenesis in mouse calvarial osteoblasts assessed as increase in expression of osteocalcin gene at 100 pM to 10 nM by qPCR analysis relative to control. In kind it is functional.
Data set [17] deals with Calvarial osteoblast. In words: Induction of osteoblastogenesis in mouse calvarial osteoblasts assessed as increase in expression of ALP gene at 100 pM to 10 nM by qPCR analysis relative to control. In kind it is functional.
For data set [18], the system named is Calvarial osteoblast. Description: Induction of osteoblastogenesis in mouse calvarial osteoblasts assessed as increase in expression of BMP2 gene at 100 pM to 10 nM by qPCR analysis relative to control. In kind it is functional.
The test system of data set [19] is Calvarial osteoblast. In words: Induction of osteoblastogenesis in mouse calvarial osteoblasts assessed as increase in expression of RUNX2 gene at 100 pM to 10 nM by qPCR analysis relative to control. In kind it is functional.
Data set [20] is described as follows: Stimulation of alkaline phosphatase activity in mouse calvarial osteoblasts after 48 hrs by spectrophotometric analysis. A digest of the protocol: as §1

`CCOC(=O)C1=C(C)NC2=C(C(=O)CC(C)(C)C2)C1c1cc(C(C)CC)c2oc(=O)c(C(=O)OC)cc2c1` (racemic): the Activity was 43% in [1], 17% in [2] and “Non-toxic” in data set [3]. Moreover, the “Concentration for maximum mineralization” value in data set [4] was 100 pM. Moreover, the result in [5], in data set [7], in data set [8], in [9], in [10] and in data set [11] was Active. Also, the result in data set [12], in [13] and in data set [14] was Active. Besides, in data set [6], the Concentration giving maximum ALP activity was 1 pM. Moreover, the “fold change (FC)” value in [15], in [16], in [17], in data set [18] and in [19] was 1.5 throughout. In [20], this compound gave a 50% effective concentration (EC50) of 1010 nM.
